The values below come from ChEMBL document CHEMBL3525966, “Compartmental and enzyme kinetic modeling to elucidate the biotransformation pathway of a centrally acting antitrypanosomal prodrug” (Drug Metab Dispos, 2013).

In series [1] the test system is Liver microsome. The experiment in a line: Ratio of drug metabolism in […] to drug metabolism in rat hepatocytes at 10 uM after 4 hrs of incubation by HPLC-MS/MS analysis. It is filed as ADME, cell-based, Hepatocyte.
Series [2] is described as follows: Drug metabolism in sandwich-cultured human hepatocytes assessed as (Z)-N'-hydroxy-6-(5-(5-((Z)-N'-methoxycarbamimidoyl)pyridin-2-yl)furan-2-yl)nicotinimidamide at 10 uM after 4 hrs of incubation by HPLC-MS/MS analysis. It is filed as ADME, cell-based, Hepatocyte. In outline:
(§1)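 Sandwich-cultured hepatocytes were used on day 5 (human) or day 4 (rat) and rinsed with warm phenol-red-free DMEM. They were then exposed to 10 µM DB868 (0.1–0.2% DMSO) at 37°C. Medium and methanol/water cell lysates were collected at 0.5, 2, 4 and 24 h. Analytes were quantified by HPLC/MS/MS with deuterated internal standards; protein by Bradford. Replicates: 6 (human) or 4 (rat).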

For series [3], the system named is Trypanosoma brucei rhodesiense. The experiment in a line: Antitrypanosomal activity against Trypanosoma brucei rhodesiense STIB900 infected po dosed mouse model. It is filed as functional.
Another series has as its target T1, Cytochrome P450 4F1 (Rattus norvegicus, UniProt P33274).
T1 sequence (P33274 whole entry): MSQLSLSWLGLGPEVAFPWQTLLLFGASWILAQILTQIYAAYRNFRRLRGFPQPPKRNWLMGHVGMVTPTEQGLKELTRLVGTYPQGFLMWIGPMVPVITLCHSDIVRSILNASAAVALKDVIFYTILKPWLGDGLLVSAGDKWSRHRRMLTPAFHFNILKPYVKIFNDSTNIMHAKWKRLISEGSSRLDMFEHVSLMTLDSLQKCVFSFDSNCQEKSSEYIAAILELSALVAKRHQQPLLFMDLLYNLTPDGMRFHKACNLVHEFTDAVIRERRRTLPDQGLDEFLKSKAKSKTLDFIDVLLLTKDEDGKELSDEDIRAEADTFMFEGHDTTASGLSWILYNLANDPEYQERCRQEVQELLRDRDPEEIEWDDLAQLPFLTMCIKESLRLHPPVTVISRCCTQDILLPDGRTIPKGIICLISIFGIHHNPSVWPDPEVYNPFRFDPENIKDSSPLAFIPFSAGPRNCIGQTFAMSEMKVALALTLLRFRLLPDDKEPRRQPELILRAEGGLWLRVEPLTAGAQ
The experiment in a line: Prodrug conversion assessed as rat purified CYP4F1-mediated (Z)-N'-hydroxy-6-(5-(5-((Z)-N'-methoxycarbamimidoyl)pyridin-2-yl)furan-2-yl) nicotinimidamide formation at 5 uM after 30 mins incubation by HPLC-UV chromatogram. The conditions noted are these: purified enzyme.

Series [4] is described as follows: Drug metabolism in sandwich-cultured human hepatocytes assessed as DB829 at 10 uM after 24 hrs of incubation by HPLC-MS/MS analysis. It is filed as ADME, cell-based, Hepatocyte. In outline:
as §1

Series [5] deals with Liver microsome. The experiment in a line: Prodrug conversion in rat liver microsomes assessed as elution time at 10 uM after 180 mins incubation by HPLC-UV chromatography. It counts as ADME. The conditions noted are these: 3 h. In outline:
(§2)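 HLM or RLM (0.5 mg/mL) were incubated in triplicate in 100 mM phosphate pH 7.4 with 10 mM MgCl2 and an NADPH-regenerating system (1 mM NADP+, glucose 6-phosphate, G6PDH). DB868 was 10 µM. Sampled up to 180 min. Prodrug and metabolites were measured by HPLC-UV at 359 nm and expressed relative to initial prodrug; DB829 LLOQ 50 nM.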

Series [6] deals with Liver microsome. The experiment in a line: Prodrug conversion in rat liver microsomes assessed as depletion of compound at 10 uM after 180 mins incubation by HPLC-UV chromatography. It is filed as ADME. The conditions noted are these: 3 h. In outline:
as §2
On the technique in general: Microsomes from liver hold many membrane-bound enzymes, among them those of drug oxidation.

The nature of series [7]: Drug metabolism in sandwich-cultured rat hepatocytes assessed as DB829 at 10 uM after 24 hrs of incubation by HPLC-MS/MS analysis. It counts as ADME, cell-based, Hepatocyte. In outline:
as §1

Series [8] deals with Liver microsome. The experiment in a line: Drug metabolism in human liver microsomes assessed as (Z)-N'-hydroxy-6-(5-(5-((Z)-N'-methoxycarbamimidoyl)pyridin-2-yl)furan-2-yl nicotinimidamide formation measured per mg of protein by HPLC-MS/MS analysis. It counts as ADME. In outline:
(§3)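 M1 formation kinetics: HLM or RLM (0.5 mg/mL) in phosphate pH 7.4 with MgCl2, DB868 0.1–100 µM, started with 2 mM NADPH. Run 5 min (HLM) or 10 min (RLM) under initial-rate conditions (<20% consumption) in triplicate. Quantified by HPLC/MS/MS with d6-DB868 internal standard. Fitted to a one-enzyme (HLM) or two-enzyme (RLM) Michaelis–Menten model; Clint = Vmax/Km.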

Series [9] concerns Liver microsome. The experiment in a line: Drug metabolism in human liver microsomes assessed as (Z)-N'-hydroxy-6-(5-(5-((Z)-N'-methoxycarbamimidoyl)pyridin-2-yl)furan-2-yl nicotinimidamide formation measured by HPLC-MS/MS analysis. It is filed as ADME. In outline: as §3
A further series concerns the target T2, Cytochrome P450 1A2 (Rattus norvegicus, UniProt P04799).
T2 sequence (P04799 whole entry): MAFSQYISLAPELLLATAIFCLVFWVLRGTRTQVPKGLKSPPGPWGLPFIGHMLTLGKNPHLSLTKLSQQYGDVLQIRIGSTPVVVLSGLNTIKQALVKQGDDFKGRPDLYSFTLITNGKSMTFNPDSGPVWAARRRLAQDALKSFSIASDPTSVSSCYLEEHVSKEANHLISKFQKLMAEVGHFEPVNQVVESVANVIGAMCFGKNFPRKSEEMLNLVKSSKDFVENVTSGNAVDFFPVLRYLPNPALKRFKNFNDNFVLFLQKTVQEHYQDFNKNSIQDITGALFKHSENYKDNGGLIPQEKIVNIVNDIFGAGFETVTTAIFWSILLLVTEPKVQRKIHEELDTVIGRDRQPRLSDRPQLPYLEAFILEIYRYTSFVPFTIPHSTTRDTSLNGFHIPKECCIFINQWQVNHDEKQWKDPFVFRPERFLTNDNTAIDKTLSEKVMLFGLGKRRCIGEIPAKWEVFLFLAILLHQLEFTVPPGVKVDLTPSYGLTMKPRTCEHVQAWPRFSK
The experiment in a line: Prodrug conversion assessed as rat recombinant CYP1A2-mediated (Z)-N'-hydroxy-6-(5-(5-((Z)-N'-methoxycarbamimidoyl)pyridin-2-yl)furan-2-yl) nicotinimidamide formation at 5 uM after 180 mins incubation by HPLC-UV chromatogram. It counts as ADME. The conditions noted are these: recombinant enzyme, 15 min, in the assay text read “15 mins” for “180 mins”. In outline:
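Insect-cell-expressed human or rat P450 (with NADPH-P450 reductase, some also with cytochrome b5) at 0.1 pmol/µL in 100 mM potassium phosphate pH 7.4 with 10 mM MgCl2. DB868 (for M1) or M1 (for M2) was added at 5 µM (0.5% DMSO) and started with 2 mM NADPH. Stopped after 15 min with ice-cold acetonitrile, then HPLC-UV. Duplicate incubations.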

`CO/N=C(\N)c1ccc(-c2ccc(-c3ccc(/C(N)=N/OC)cn3)o2)nc1.Cl`: the Ratio in the series with Liver microsome [1] stood at 25. In addition, the Drug metabolism entry in [2] is “metabolite_detected”; at Cytochrome P450 4F1 it was “metabolite_detected”; in series [4], “metabolite_detected”; in the series with Liver microsome [6], 43%; in series [7], “metabolite_detected”; at Cytochrome P450 1A2, “metabolite_detected”. Also, the Activity in [3] is reported as 100%. Also, the Retention_time with Liver microsome [5] amounted to 18.5 min. Also, the maximum rate (Vmax) with Liver microsome [8] is listed as 340 pmol/min. Moreover, the Km in the series with Liver microsome [9] stood at 11 µM.

What is called Vmax is the top rate of the reaction or transport when substrate is in excess. For orientation: Km means the substrate concentration at which the rate is half of its maximum.
